Results taken from ChEMBL document CHEMBL4330119 (J Med Chem, 2019).
Active and inactive are the calls of the source.

Key:
[1] = biological target: Kappa-type opioid receptor (Mus musculus, UniProt P33534); test: Displacement of [3H]-diprenorphine from mouse KOR expressed in CHO cell membranes by competitive radioligand binding assay
Summary of the method: (§1)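 30 μg CHO membrane protein incubated with radioligand and varying competitor in TME buffer (50 mM Tris, 3 mM MgCl2, 0.2 mM EGTA, pH 7.4). Bound ligand separated by filtration. […] IC50 from Hill plots, converted to Ki by Cheng–Prusoff.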

[2] = biological target: Delta-type opioid receptor (Mus musculus, UniProt P32300); test: Displacement of [3H]-diprenorphine from mouse DOR expressed in CHO cell membranes by competitive radioligand binding assay; summary of the method: as §1
Mus musculus [3] = test: In vivo antagonist activity at MOR in Swiss Webster mouse assessed reduction in morphine-induced antinociceptive effect by measuring morphine MPE at 10 mg/kg, sc preincubated for 5 mins followed by morphine addition and measured after 20 min post morphine challenge by tail immersion test relative to control; format: functional
Summary of the method: (§2)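 Male Swiss Webster mice, 5 per group. […] Baseline latency 2–4 s, 10 s cutoff. %MPE calculated per mouse. AD50 by least-squares linear regression, 95% CI by Bliss method.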

Mus musculus [4] = test: In vivo antagonist activity at MOR in sc dosed Swiss Webster mouse assessed reduction in morphine-induced antinociceptive effect by measuring morphine MPE preincubated for 5 mins followed by morphine addition and measured after 20 min post morphine challenge by tail immersion test; format: functional; summary of the method: as §2
Mus musculus [5] = test: Induction of withdrawal symptoms in morphine-pelleted Swiss Webster mouse model assessed as dog shakes at 10 mg/kg, sc measured after 72 hrs […] for 20 mins; format: organism-based; details: in vivo
Summary of the method: (§3)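 Withdrawal precipitated 72 h after implantation by sc compound, after 30 min habituation to an open Plexiglas chamber. Wet dog shakes, escape jumps and paw tremors counted over 20 min, five mice per group. Naloxone 1 mg/kg sc as reference.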

Mus musculus [6] = test: Induction of withdrawal symptoms in morphine-pelleted Swiss Webster mouse model assessed as escape jumps at 10 mg/kg, sc measured after 72 hrs […] for 20 mins; format: organism-based; details: in vivo; summary of the method: as §3
Mus musculus [7] = test: Induction of withdrawal symptoms in morphine-pelleted Swiss Webster mouse model assessed as paw tremors […] at 10 mg/kg, sc measured after 72 hrs […] for 20 mins; format: organism-based; details: in vivo; summary of the method: as §3
Mus musculus [8] = test: Induction of withdrawal symptoms in morphine-pelleted Swiss Webster mouse model assessed as dog shakes at 50 to 100 mg/kg, sc measured after 72 hrs […] for 20 mins; format: organism-based; details: in vivo; summary of the method: as §3
Mus musculus [9] = test: Induction of withdrawal symptoms in morphine-pelleted Swiss Webster mouse model assessed as paw tremors […] at 50 to 100 mg/kg, sc measured after 72 hrs […] for 20 mins; format: organism-based; details: in vivo; summary of the method: as §3
Mus musculus [10] = test: Induction of withdrawal symptoms in morphine-pelleted Swiss Webster mouse model assessed as escape jumps at 50 mg/kg, sc measured after 72 hrs […] for 20 mins; format: organism-based; details: in vivo; summary of the method: as §3
[11] = biological target: Mu-type opioid receptor (Mus musculus) (UniProt P42866); test: Antagonist activity at mouse MOR expressed in CHO cell membranes assessed as inhibition of DAMGO-stimulated [35S]GTPgammaS binding after 90 mins relative to DAMGO; format: functional
Mus musculus [12] = test: Antinociceptive activity in Swiss Webster mouse at 10 mg/kg, sc measured after 20 min post dose by tail immersion test; format: functional, organism-based
Summary of the method: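 Male Swiss Webster mice, 7–8 weeks, 5 per group. Compound given sc, tail immersed in 56 ± 0.1 °C water 20 min later. Only mice with baseline latency of 2–4 s were used. 10 s cutoff. %MPE = [(test – control)/(10 – control)] × 100.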

Mus musculus [13] = test: Induction of withdrawal symptoms in morphine-pelleted Swiss Webster mouse model assessed as dog shakes at 1 mg/kg, sc measured after 72 hrs […] for 20 mins; format: organism-based; details: in vivo; summary of the method: as §3
Mus musculus [14] = test: Induction of withdrawal symptoms in morphine-pelleted Swiss Webster mouse model assessed as escape jumps at 1 mg/kg, sc measured after 72 hrs […] for 20 mins; format: organism-based; details: in vivo; summary of the method: as §3
Mus musculus [15] = test: Induction of withdrawal symptoms in morphine-pelleted Swiss Webster mouse model assessed as dog shakes at 5 mg/kg, sc measured after 72 hrs […] for 20 mins; format: organism-based; details: in vivo; summary of the method: as §3
Mus musculus [16] = test: Induction of withdrawal symptoms in morphine-pelleted Swiss Webster mouse model assessed as escape jumps at 5 mg/kg, sc measured after 72 hrs […] for 20 mins; format: organism-based; details: in vivo; summary of the method: as §3
Mus musculus [17] = test: Induction of withdrawal symptoms in morphine-pelleted Swiss Webster mouse model assessed as paw tremors […] at 5 mg/kg, sc measured after 72 hrs […] for 20 mins; format: organism-based; details: in vivo; summary of the method: as §3
Mus musculus [18] = test: Induction of withdrawal symptoms in morphine-pelleted Swiss Webster mouse model assessed as paw tremors […] at 1 mg/kg, sc measured after 72 hrs […] for 20 mins; format: organism-based; details: in vivo; summary of the method: as §3
Mu-type opioid receptor [19] = biological target: T1, Mu-type opioid receptor (Mus musculus, UniProt P42866); test: Displacement of [3H]-naloxone from mouse MOR expressed in CHO cell membranes by competitive radioligand binding assay; summary of the method: as §1
Mus musculus [20] = organism: Mus musculus; test: Selectivity ratio of Ki for mouse DOR expressed in CHO cell membranes to Ki for mouse MOR expressed in CHO cell membranes; format: cell-based
Summary of the method: (§4)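 Ratio of Ki values from competition binding: 30 μg CHO membranes in TME pH 7.4, filtration. IC50 converted to Ki by Cheng–Prusoff.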

Mus musculus [21] = organism: Mus musculus; test: Selectivity ratio of Ki for mouse KOR expressed in CHO cell membranes to Ki for mouse MOR expressed in CHO cell membranes; format: cell-based; summary of the method: as §4
Mu-type opioid receptor [22] = biological target: T1, Mu-type opioid receptor; test: Antagonist activity at mouse MOR expressed in CHO cell membranes assessed as inhibition of DAMGO-stimulated [35S]GTPgammaS binding after 90 mins; format: functional

Row | SMILES | Ki [1] | Ki [2] | Emax [11] | inhibition (Mus musculus [3]) | other results
1 | O=C(N[C@@H]1CC[C@@]2(O)[C@H]3Cc4ccc(O)c5c4[C@@]2(CCN3CC2CC2)[C@H]1O5)c1ccncc1F | 4.8 nM | 157 nM | – | – | inhibition in vivo at 10 mg/kg (Mus musculus [3]): 6.2%; ED50 (Mus musculus [4]): 2.82 mg/kg; Activity (Mus musculus [5]): Non-Toxic; Activity (Mus musculus [6]): Non-Toxic; Activity (Mus musculus [7]): Non-Toxic; Activity (Mus musculus [8]): Non-Toxic; Activity (Mus musculus [9]): Toxic; Activity (Mus musculus [10]): Non-Toxic
2 | N#Cc1cnccc1C(=O)N[C@@H]1CC[C@@]2(O)[C@H]3Cc4ccc(O)c5c4[C@@]2(CCN3CC2CC2)[C@H]1O5 | 2.74 nM | 46.3 nM | 26.1% | – | Activity (Mus musculus [12]): inactive; inhibition in vivo at 10 mg/kg (Mus musculus [3]): 7.8%; ED50 (Mus musculus [4]): 1.75 mg/kg; inhibition (Mus musculus [4]): Dose-dependent effect; Activity (Mus musculus [13]): Non-Toxic; Activity (Mus musculus [14]): Non-Toxic; Activity (Mus musculus [15]): Toxic; Activity (Mus musculus [16]): Toxic; Activity (Mus musculus [17]): Toxic
3 | O=C(N[C@@H]1CC[C@@]2(O)[C@H]3Cc4ccc(O)c5c4[C@@]2(CCN3CC2CC2)[C@H]1O5)c1ccncc1C1CCCCC1 | 3.32 nM | 11.2 nM | 51.6% | inactive | –
4 | CC(C)Cc1cnccc1C(=O)N[C@@H]1CC[C@@]2(O)[C@H]3Cc4ccc(O)c5c4[C@@]2(CCN3CC2CC2)[C@H]1O5 | 75.6 nM | 149 nM | 27.3% | inactive | –
5 | O=C(N[C@@H]1CC[C@@]2(O)[C@H]3Cc4ccc(O)c5c4[C@@]2(CCN3CC2CC2)[C@H]1O5)c1ccncc1C1CCCC1 | 8.16 nM | 34 nM | – | inactive | –
6 | CCc1cnccc1C(=O)N[C@@H]1CC[C@@]2(O)[C@H]3Cc4ccc(O)c5c4[C@@]2(CCN3CC2CC2)[C@H]1O5 | 9.18 nM | 42.9 nM | 41.6% | inactive | –
7 | C=CCN1CC[C@]23c4c5ccc(O)c4O[C@H]2C(=O)CC[C@@]3(O)[C@H]1C5 [NALOXONE] | – | – | – | – | Activity (Mus musculus [13]): Toxic; Activity (Mus musculus [14]): Toxic; Activity (Mus musculus [18]): Toxic
8 | COC(=O)c1cnccc1C(=O)N[C@@H]1CC[C@@]2(O)[C@H]3Cc4ccc(O)c5c4[C@@]2(CCN3CC2CC2)[C@H]1O5 | 11.7 nM | 137 nM | 29.2% | inactive | –
9 | O=C(N[C@@H]1CC[C@@]2(O)[C@H]3Cc4ccc(O)c5c4[C@@]2(CCN3CC2CC2)[C@H]1O5)c1ccncc1[N+](=O)[O-] | 4.46 nM | 95.6 nM | 39.1% | inactive | –
10 | O=C(O)c1cnccc1C(=O)N[C@@H]1CC[C@@]2(O)[C@H]3Cc4ccc(O)c5c4[C@@]2(CCN3CC2CC2)[C@H]1O5 | 2.43 nM | 55.6 nM | 29.3% | inactive | Ki (Mu-type opioid receptor [19]): 0.76 nM; Ratio Ki (Mus musculus [20]): 73.2; Ratio Ki (Mus musculus [21]): 3.2; EC50 (Mu-type opioid receptor [22]): 1.83 nM
11 | O=C(N[C@@H]1CC[C@@]2(O)[C@H]3Cc4ccc(O)c5c4[C@@]2(CCN3CC2CC2)[C@H]1O5)c1ccncc1C(F)(F)F | 12.5 nM | 61.8 nM | 31.9% | inactive | Ki (Mu-type opioid receptor [19]): 0.43 nM; Ratio Ki (Mus musculus [20]): 144; Ratio Ki (Mus musculus [21]): 29.1; EC50 (Mu-type opioid receptor [22]): 1.38 nM
12 | O=C(N[C@@H]1CC[C@@]2(O)[C@H]3Cc4ccc(O)c5c4[C@@]2(CCN3CC2CC2)[C@H]1O5)c1ccncc1C1CCCCCC1 | 5.16 nM | 15 nM | 48.3% | inactive | –
13 | O=C(N[C@@H]1CC[C@@]2(O)[C@H]3Cc4ccc(O)c5c4[C@@]2(CCN3CC2CC2)[C@H]1O5)c1ccncc1-c1ccccc1 | 3.42 nM | 44.8 nM | 44.4% | inactive | –
